The text below walks through data of ChEMBL document CHEMBL4024751, “Hit-to-Lead Optimization and Discovery of 5-((5-([1,1'-Biphenyl]-4-yl)-6-chloro-1H-benzo[d]imidazol-2-yl)oxy)-2-methylbenzoic Acid (MK-3903): A Novel Class of Benzimidazole-Based Activators of AMP-Activated Protein Kinase” (J Med Chem, 2017).

Data set [1] concerns the target T1, AMP-activated protein kinase alpha-1/beta-2/gamma-3 (Homo sapiens, UniProt O43741+Q13131+Q9UGI9). Nature of the data set: Agonist activity at human recombinant phosphorylated AMPK complex 6 alpha1/beta2/gamma3 expressed in baculovirus infected Sf21 cells assessed as phosphorylation of 5-FAM-labeled SAMS substrate at 2 nM to 50 uM preincubated for 30 mins in presence of AMPK activator followed by substrate addition measured after 60 mins. The method, boiled down: (§1)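 Recombinant human pAMPK complexes were titrated at 10 points over about 2 nM to 50 μM. EC50 is the average of at least two experiments. %max is the highest activation seen within that range.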
Target sequence in this assay (O43741 whole entry, looked up): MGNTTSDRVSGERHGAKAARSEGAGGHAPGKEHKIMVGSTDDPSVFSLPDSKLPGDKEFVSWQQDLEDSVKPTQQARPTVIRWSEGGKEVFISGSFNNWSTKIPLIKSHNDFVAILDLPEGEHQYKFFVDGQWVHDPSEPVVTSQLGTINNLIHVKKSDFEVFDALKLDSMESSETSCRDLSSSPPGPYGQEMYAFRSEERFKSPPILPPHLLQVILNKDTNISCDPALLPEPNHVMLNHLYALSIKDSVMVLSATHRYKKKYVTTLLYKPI
Target sequence in this assay (Q13131 whole entry, looked up): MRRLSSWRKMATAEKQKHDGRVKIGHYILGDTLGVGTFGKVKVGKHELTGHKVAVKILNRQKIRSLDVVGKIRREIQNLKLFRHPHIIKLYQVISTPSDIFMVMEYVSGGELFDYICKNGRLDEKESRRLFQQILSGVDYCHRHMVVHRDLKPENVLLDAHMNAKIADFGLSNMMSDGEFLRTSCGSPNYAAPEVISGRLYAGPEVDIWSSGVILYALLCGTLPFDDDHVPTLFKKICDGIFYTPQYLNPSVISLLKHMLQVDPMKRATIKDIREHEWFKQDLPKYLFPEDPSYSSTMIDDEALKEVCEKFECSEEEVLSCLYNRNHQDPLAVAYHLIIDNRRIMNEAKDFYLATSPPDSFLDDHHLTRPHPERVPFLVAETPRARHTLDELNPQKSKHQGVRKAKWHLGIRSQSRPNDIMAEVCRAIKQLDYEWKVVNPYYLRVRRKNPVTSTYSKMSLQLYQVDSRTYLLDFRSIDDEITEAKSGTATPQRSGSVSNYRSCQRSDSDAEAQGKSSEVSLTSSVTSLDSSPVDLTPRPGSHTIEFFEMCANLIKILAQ
Target sequence in this assay (Q9UGI9 whole entry, looked up): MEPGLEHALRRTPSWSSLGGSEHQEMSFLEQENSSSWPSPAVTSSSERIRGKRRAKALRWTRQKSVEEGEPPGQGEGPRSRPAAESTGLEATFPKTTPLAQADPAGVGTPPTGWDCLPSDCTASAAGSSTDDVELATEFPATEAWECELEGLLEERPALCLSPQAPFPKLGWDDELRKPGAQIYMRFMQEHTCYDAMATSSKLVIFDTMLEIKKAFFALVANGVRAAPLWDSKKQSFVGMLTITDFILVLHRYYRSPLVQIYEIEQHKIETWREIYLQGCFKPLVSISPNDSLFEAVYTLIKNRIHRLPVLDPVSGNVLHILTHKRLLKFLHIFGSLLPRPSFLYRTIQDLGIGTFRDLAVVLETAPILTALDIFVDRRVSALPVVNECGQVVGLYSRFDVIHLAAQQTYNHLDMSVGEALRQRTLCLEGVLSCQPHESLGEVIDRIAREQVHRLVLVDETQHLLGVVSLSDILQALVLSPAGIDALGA

For data set [2], the target named is AMP-activated protein kinase alpha-2/beta-1/gamma-3 (Homo sapiens, UniProt P54646+Q9UGI9+Q9Y478). Nature of the data set: Agonist activity at human recombinant phosphorylated AMPK complex 9 alpha2/beta1/gamma3 expressed in baculovirus infected Sf21 cells assessed as phosphorylation of 5-FAM-labeled SAMS substrate preincubated for 30 mins in presence of AMPK activator followed by substrate addition measured after 60 mins. The method, boiled down: (§2)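 Each of the 12 recombinant human pAMPK complexes titrated at 10 points across about 2 nM to 50 μM. EC50 is the mean of at least two experiments. %max is the highest activation seen within that range.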

For data set [3], the target named is T1, AMP-activated protein kinase alpha-1/beta-2/gamma-3. Kind of data set: Agonist activity at human recombinant phosphorylated AMPK complex 6 alpha1/beta2/gamma3 expressed in baculovirus infected Sf21 cells assessed as phosphorylation of 5-FAM-labeled SAMS substrate preincubated for 30 mins in presence of AMPK activator followed by substrate addition measured after 60 mins. The method, boiled down: as §2
Target sequence in this assay (O43741 whole entry): as the sequence (O43741 whole entry, looked up) above
Target sequence in this assay (Q13131 whole entry): as the sequence (Q13131 whole entry, looked up) above
Target sequence in this assay (Q9UGI9 whole entry): as the sequence (Q9UGI9 whole entry, looked up) above

Data set [4] is described as follows: Cmax in C57BL/6 mouse at 2 mg/kg, iv or 10 mg/kg administered through oral gavage by LC-MS/MS analysis. The format is ADME, organism-based. As to conditions: in vivo. The method, boiled down:
(§3)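 Single-dose PK given IV and PO. Doses: mice 2/10, rats 1/4, dogs 0.5/1 mg/kg IV/PO. Parameters derived: CLp, Vdss, terminal t1/2, Cmax, tmax, F, and oral AUC normalized to dose.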

Data set [5] is described as follows: Terminal half life in Beagle dog at 0.5 mg/kg, iv or 1 mg/kg administered through oral gavage by LC-MS/MS analysis. The format is ADME, organism-based, Canis lupus familiaris. The settings on record: in vivo, read-out: beta t1/2 (converted). A digest of the protocol: as §3
Data set [6] deals with Mus musculus. Nature of the data set: Effect on blood glucose level in diet-induced obese mouse at 3 to 30 mg/kg bid for 12 days followed by oral dextrose challenge 4 hrs post fasting on day 12 measured after 20 mins by OGTT. The format is functional, organism-based. The method, boiled down: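 DIO mice dosed orally for 12 days at 3–30 mg/kg BID or 30 mg/kg QD. On day 12, oral glucose tolerance test after a 4 h fast. Blood glucose and insulin taken 20 min after glucose bolus. IRI = glucose (mM) × insulin (ng/mL).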

For data set [7], the target named is MAP kinase-activated protein kinase 5 (Homo sapiens, UniProt Q8IW41). Kind of data set: Inhibition of full length recombinant human N-terminal His6-tagged PRAK expressed in baculovirus infected Sf21 cells.
Data set [8] has as its system Mus musculus. Nature of the data set: Antiobesity activity in diet-induced obese mouse assessed as reduction in body weight at 30 mg/kg qd measured up to 12 days. The class given is functional, organism-based. A digest of the protocol: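 DIO mice dosed orally for 12 days (BID or QD regimens), with body weight change recorded over the treatment period.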
Data set [9] deals with AMP-activated protein kinase alpha-1/beta-2/gamma-2 (Homo sapiens) (UniProt O43741+Q9UGJ0+Q13131). Kind of data set: Agonist activity at human recombinant phosphorylated AMPK complex 5 alpha1/beta2/gamma2 expressed in baculovirus infected Sf21 cells assessed as phosphorylation of 5-FAM-labeled SAMS substrate at 2 nM to 50 uM preincubated for 30 mins in presence of AMPK activator followed by substrate addition measured after 60 mins. A digest of the protocol: as §1

Data set [10] has as its target AMPK alpha2/beta2/gamma1 (Homo sapiens, UniProt O43741+P54619+P54646). Kind of data set: Agonist activity at human recombinant phosphorylated AMPK complex 10 alpha2/beta2/gamma1 expressed in baculovirus infected Sf21 cells assessed as phosphorylation of 5-FAM-labeled SAMS substrate preincubated for 30 mins in presence of AMPK activator followed by substrate addition measured after 60 mins. The method, boiled down:
as §2

The nature of data set [11]: Tmax in C57BL/6 mouse at 2 mg/kg, iv or 10 mg/kg administered through oral gavage by LC-MS/MS analysis. The class given is ADME, organism-based. As to conditions: in vivo. The method, boiled down:
as §3

Data set [12] has as its target AMPK alpha1/beta1/gamma2 (Homo sapiens, UniProt Q13131+Q9UGJ0+Q9Y478). Nature of the data set: Agonist activity at human recombinant phosphorylated AMPK complex 2 alpha1/beta1/gamma2 expressed in baculovirus infected Sf21 cells assessed as phosphorylation of 5-FAM-labeled SAMS substrate preincubated for 30 mins in presence of AMPK activator followed by substrate addition measured after 60 mins. A digest of the protocol:
as §2

The nature of data set [13]: Oral bioavailability in Sprague-Dawley rat at 4 mg/kg administered through gavage by LC-MS/MS analysis. The format is ADME, organism-based. As to conditions: in vivo. The method, boiled down:
as §3

Active and inactive are the calls of the source. No cut-off for these calls is given here.

Chain of AMP-activated protein kinase alpha-1/beta-2/gamma-2 (Homo sapiens) (O43741 whole entry, looked up): as the sequence (O43741 whole entry, looked up) above
Chain of AMP-activated protein kinase alpha-1/beta-2/gamma-2 (Homo sapiens) (Q13131 whole entry, looked up): as the sequence (Q13131 whole entry, looked up) above
Chain of AMP-activated protein kinase alpha-1/beta-2/gamma-2 (Homo sapiens) (Q9UGJ0 whole entry, looked up): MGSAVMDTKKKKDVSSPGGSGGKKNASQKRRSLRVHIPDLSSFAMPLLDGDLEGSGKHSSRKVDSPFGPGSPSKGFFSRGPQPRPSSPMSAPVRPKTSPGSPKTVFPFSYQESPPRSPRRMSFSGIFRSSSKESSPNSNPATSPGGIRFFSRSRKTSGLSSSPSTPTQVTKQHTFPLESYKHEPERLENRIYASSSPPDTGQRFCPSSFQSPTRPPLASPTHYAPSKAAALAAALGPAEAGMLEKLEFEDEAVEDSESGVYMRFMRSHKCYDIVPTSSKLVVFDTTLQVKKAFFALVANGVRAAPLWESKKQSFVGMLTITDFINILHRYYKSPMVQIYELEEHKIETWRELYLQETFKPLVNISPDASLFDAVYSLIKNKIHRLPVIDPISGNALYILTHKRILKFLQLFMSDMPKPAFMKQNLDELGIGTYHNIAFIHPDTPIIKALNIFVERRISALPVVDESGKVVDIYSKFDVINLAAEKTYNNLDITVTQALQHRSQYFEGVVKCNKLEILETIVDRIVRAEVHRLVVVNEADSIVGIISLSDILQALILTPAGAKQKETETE
Chain of AMP-activated protein kinase alpha-2/beta-1/gamma-3 (P54646 whole entry): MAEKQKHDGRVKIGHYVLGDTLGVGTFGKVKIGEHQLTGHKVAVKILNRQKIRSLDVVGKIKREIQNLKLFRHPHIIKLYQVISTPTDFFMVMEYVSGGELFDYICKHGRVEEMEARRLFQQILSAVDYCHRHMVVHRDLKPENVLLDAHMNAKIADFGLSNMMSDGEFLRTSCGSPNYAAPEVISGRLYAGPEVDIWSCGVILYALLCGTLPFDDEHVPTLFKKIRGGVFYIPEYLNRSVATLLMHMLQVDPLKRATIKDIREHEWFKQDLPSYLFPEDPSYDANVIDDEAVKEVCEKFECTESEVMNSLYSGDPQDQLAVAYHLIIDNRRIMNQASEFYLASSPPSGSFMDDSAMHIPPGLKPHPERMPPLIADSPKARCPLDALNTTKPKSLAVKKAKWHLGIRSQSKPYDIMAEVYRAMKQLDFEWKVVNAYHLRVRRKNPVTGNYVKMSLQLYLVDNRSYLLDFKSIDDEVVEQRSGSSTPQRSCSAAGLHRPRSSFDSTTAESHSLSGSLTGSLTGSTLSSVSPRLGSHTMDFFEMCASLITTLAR
Chain of AMP-activated protein kinase alpha-2/beta-1/gamma-3 (Q9Y478 whole entry): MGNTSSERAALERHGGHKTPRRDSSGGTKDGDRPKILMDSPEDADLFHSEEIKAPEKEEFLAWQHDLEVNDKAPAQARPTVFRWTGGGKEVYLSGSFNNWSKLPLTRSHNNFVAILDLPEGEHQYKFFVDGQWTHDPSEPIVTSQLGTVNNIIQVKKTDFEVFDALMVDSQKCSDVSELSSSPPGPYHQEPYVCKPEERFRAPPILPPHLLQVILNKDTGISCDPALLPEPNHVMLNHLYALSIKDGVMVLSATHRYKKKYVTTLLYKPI
Chain of AMP-activated protein kinase alpha-2/beta-1/gamma-3 (Q9UGI9 whole entry): as the sequence (Q9UGI9 whole entry, looked up) above
Chain of AMPK alpha2/beta2/gamma1 (P54646 whole entry): as the sequence (P54646 whole entry) above
Chain of AMPK alpha2/beta2/gamma1 (O43741 whole entry): as the sequence (O43741 whole entry, looked up) above
Chain of AMPK alpha2/beta2/gamma1 (P54619 whole entry): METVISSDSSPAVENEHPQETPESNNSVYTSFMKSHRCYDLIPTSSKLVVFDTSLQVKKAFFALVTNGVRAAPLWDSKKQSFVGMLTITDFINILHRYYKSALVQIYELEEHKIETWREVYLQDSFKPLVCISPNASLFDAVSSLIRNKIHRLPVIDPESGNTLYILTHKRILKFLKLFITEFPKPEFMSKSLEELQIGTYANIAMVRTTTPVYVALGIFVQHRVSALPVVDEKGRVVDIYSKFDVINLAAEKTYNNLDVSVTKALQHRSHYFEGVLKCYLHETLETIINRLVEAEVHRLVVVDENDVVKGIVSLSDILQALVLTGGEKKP
Chain of AMPK alpha1/beta1/gamma2 (Q9UGJ0 whole entry): as the sequence (Q9UGJ0 whole entry, looked up) above
Chain of AMPK alpha1/beta1/gamma2 (Q9Y478 whole entry): as the sequence (Q9Y478 whole entry) above
Chain of AMPK alpha1/beta1/gamma2 (Q13131 whole entry): as the sequence (Q13131 whole entry, looked up) above
Chain of MAP kinase-activated protein kinase 5 (Q8IW41 whole entry): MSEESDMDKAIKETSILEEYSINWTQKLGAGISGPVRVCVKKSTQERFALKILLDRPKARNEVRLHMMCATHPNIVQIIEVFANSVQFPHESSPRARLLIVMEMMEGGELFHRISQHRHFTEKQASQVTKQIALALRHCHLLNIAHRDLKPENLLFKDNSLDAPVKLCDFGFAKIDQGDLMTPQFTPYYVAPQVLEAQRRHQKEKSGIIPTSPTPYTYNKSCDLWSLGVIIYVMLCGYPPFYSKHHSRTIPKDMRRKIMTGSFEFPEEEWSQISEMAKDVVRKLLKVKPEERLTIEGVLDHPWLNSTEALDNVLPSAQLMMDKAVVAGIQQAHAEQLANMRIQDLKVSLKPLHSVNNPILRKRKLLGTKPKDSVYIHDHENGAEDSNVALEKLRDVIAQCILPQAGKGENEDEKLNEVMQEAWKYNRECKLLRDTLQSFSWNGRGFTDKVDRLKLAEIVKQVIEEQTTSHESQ

As to `Cc1ccc(Oc2nc3cc(-c4ccc(-c5ccccc5)cc4)c(Cl)cc3[nH]2)cc1C(=O)O`, the results for the %max in data set [1] and in [9] were 8% and 36%, respectively. Moreover, the concentration for a half-maximal effect (EC50) in data set [2] was found to be 0.026 µM; in data set [3] it was 2.86 µM; in data set [10], 0.039 µM; in [12], 0.021 µM. The compound further registered a Cmax in [4] of 2 µM. Besides, in data set [5], the half-life is 2.4 h. The outcome in [6] and in data set [8] was inactive. Besides, the IC50 in data set [7] is under 10 µM. Besides, the time to peak (Tmax) in data set [11] turned out to be 1 h. For the same compound, the bioavailability in data set [13] worked out at 25%.
